A short description of test [1]: Cytotoxicity against human 518A2 cells after 48 hrs by MTT assay. The settings on record: 518A2, 48 h. In kind it is functional, cell-based. In short, it runs like this: (§1)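 MTT assay. Cells seeded and cultured 24 h, then exposed to compound for 24, 48 or 72 h. MTT added to a final 0.05% (HL-60, 518A2) or 0.1% (KB-V1, MCF-7) for 2 h. Formazan dissolved in 10% SDS/DMSO with 0.6% acetic acid; absorbance read at 570 nm against 630 nm background. Viability taken relative to untreated controls (100%). IC50 from concentration-response curves, mean ± SD of four independent experiments.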
In general terms: Tetrazolium assays rely on reduction of a dye to a coloured formazan, in cell work by metabolically active cells.

Test [2] can be described thus: Cytotoxicity against human 518A2 cells after 72 hrs by MTT assay. Format: functional, cell-based. The settings on record: 518A2, 72 h. The method, boiled down: as §1
Test [3] has as its system MCF7. Briefly: Cytotoxicity against human topotecan-resistant MCF7 cells after 48 hrs by MTT assay. The settings on record: MCF7, 48 h. In kind it is functional, cell-based. The method, boiled down: as §1
The test system of test [4] is MCF7. The test can be described thus: Cytotoxicity against human topotecan-resistant MCF7 cells after 72 hrs by MTT assay. The settings on record: MCF7, 72 h. In kind it is functional, cell-based. In short, it runs like this:
as §1

Test [5] is described as follows: Cytotoxicity against human vinblastine-resistant KBV1 cells after 72 hrs by MTT assay in presence of 24 mM ABC transporter inhibitor verapamil hydrochloride. In kind it is functional, cell-based. The settings on record: KB-V1, 72 h, in the assay text read “24 uM” for “24 mM”. The method, boiled down: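 MTT viability assay on P-gp-overexpressing KB-V1/Vbl cells with 24 µM verapamil hydrochloride added before the compound; 72 h exposure. Formazan read at 570/630 nm relative to untreated controls. IC50 from concentration-response curves, mean ± SD of four independent experiments.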

For test [6], the system named is MCF7. The test can be described thus: Cytotoxicity against human doxorubicin-resistant MCF7 cells by MTT assay. In kind it is functional.
The test system of test [7] is MCF7. Briefly: Ratio of compound IC50 to doxorubicin IC50 for human doxorubicin-resistant MCF7 cells. In kind it is functional.
The nature of test [8]: Ratio of compound IC50 to doxorubicin IC50 for human doxorubicin-resistant KBV1 cells. In kind it is functional.
In test [9] the test system is HL-60. The test can be described thus: Induction of apoptosis in human HL60 cells assessed as DNA ladder formation at 5 uM after 24 hrs by agarose gel electrophoresis. Format: functional, cell-based. The method, boiled down:
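HL-60 cells incubated with 5 µM compound for 24 h, then examined for DNA ladder patterns.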

In another test the test system is 518A2. The test can be described thus: Induction of apoptosis in human 518A2 cells assessed as appearance of intact mitochondria in cytosol at 5 uM after 18 hrs using JC1 dye relative to control. In kind it is functional. In short, it runs like this: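 Mitochondrial membrane potential measured with JC-1. Cells exposed to 5 µM compound for 6 or 18 h, pelleted at 400 g, stained with 0.2× JC-1 at 37 °C for 15 min (HL-60) or 35 min (518A2), washed and resuspended in PBS. Red fluorescence (ex 585/em 590 nm) and green (ex 510/em 527 nm) read; red/green ratio relative to untreated controls (100%). Mean ± SD, four independent experiments.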

The nature of test [10]: Cytotoxicity against human 518A2 cells assessed as increase in ROS production at 5 uM after 24 hrs by NBT reduction assay relative to control. Format: functional. In short, it runs like this:
(§2)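 NBT assay. HL-60 cells (0.5×10⁶/mL) or trypsinised 518A2 cells (5×10⁴/mL) pre-incubated 24 h at 37 °C, then given compound at a final 5 µM for 24 or 72 h. Medium removed; cells incubated with 0.1% NBT for 1 h (HL-60) or 4 h (518A2). Diformazan dissolved in 2 M KOH/DMSO; A630 read against 405 nm. Given as % of untreated controls; double quadruplicates.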

Test [11] relates to HL-60. Briefly: Cytotoxicity against human HL60 cells assessed as increase in ROS production at 5 uM after 72 hrs by NBT reduction assay relative to control. Format: functional. The method, boiled down:
as §2

Structures are written as SMILES. Calls of active or inactive are those of the source. No cut-off for these calls is given here.

1 molecule from ChEMBL document CHEMBL1157852, “Modulation of doxorubicin activity in cancer cells by conjugation with fatty acyl and terpenyl hydrazones” (Eur J Med Chem, 2010) can be followed below.

On to `COc1cccc2c1C(=O)c1c(O)c3c(c(O)c1C2=O)C[C@@](O)(/C(CO)=N/NC(=O)CCCCCCCCCCC(=O)O[C@@H]1C[C@H](C)CC[C@H]1C(C)C)C[C@@H]3O[C@H]1C[C@H](N)[C@H](O)[C@H](C)O1.Cl`, for which the IC50 (in general, the concentration at which inhibition is half-maximal) is 160 nM in test [1]; 60 nM in test [2]; 2600 nM with MCF7 [3]; 2600 nM with MCF7 [4]; 670 nM in test [5]. For the same molecule, the Activity in the test with MCF7 [6] is 55 nM; in the test on 518A2 it was 71%; in [10], 3.3%; with HL-60 [11], 5.9%. The “Ratio IC50” value (with MCF7 [7]; in [8]) was 1.6 in each case. For the same molecule, in the test on HL-60 [9], the result was Active.
